Rows were chosen to be rich in hits. Some 7.2% of all compounds tested hit in one or more screens of this group.
M1 antagonist: blocks the rat M1 muscarinic receptor response to acetylcholine; P08482; CHO-M1 cells, Fluo-4 calcium, ACh EC80 antagonist mode; stronger effect = lower value; B-score at 10 µM; 64,000 tested, 3.4% active; AID 628;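 active means calcium fluorescence response, raw or row-and-column corrected B-score, differing from the plate sample mean either way at a set confidence level, mostly lower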
BAP1 inh: inhibitors of human BAP1 deubiquitinase | 72,000 tested, 0.48% active | recombinant BAP1, Ub-AMC hydrolysis fluorescence kinetic; stronger effect = lower value | Q92560 | AID 436 | calls only at 20 µM;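 active means activity remaining at or below 50% of control, provided the compound also passes the data quality filters; inactive means the rest, including low values that fail the filters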;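 further: 100% = DMSO wells rate and 0% = substrate alone blank rate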
HEK293 NFkB inh: lowers PMA/ionomycin-induced NF-kB signal in HEK293 cells; AID 465; 62,000 tested, 0.21% active; inhibition, % at 3 µM; HEK-293 NF-kB luciferase reporter, luminescence;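 active means inhibition above the mean of all tested compounds plus 3 SD, cut at about 40% in these data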;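 further: 0% = stimulated DMSO wells and 100% = 10 µM reference inhibitor 5653914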
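System – HEK-293 cells with stable firefly luciferase reporter driven by four HIV NF-kB elements · Doses – one dose, 3 µM · Schedule – 1 h compound pre-incubation, 16 h PMA/ionomycin at 37 °C · Technique – luminescence from luciferase substrate reagent · Measure – percent inhibition normalized per plate to DMSO and reference-inhibitor controls · Replicates – tested once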
M1 ag: activates the M1 muscarinic receptor | AID 626 | 64,000 tested, 3% active | CHO-M1 cells, Fluo-4 calcium fluorescence, agonist mode; stronger effect = higher value | B-score at 10 µM;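 active means fluorescence rise, raw or as B-score row- and column-corrected plate score, outside the 99.7% band of its plate's samples, either direction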
DAT uptake mod: human DAT dopamine uptake with cocaine, either direction | Q01959 | LLC-PK1 hDAT cells, [14C]-dopamine uptake with cocaine IC80; actives deviate in either direction | B-score at 10 µM | 110,000 tested, 1.3% active | AID 449768;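 active means Z score or B-score, a plate-position-corrected score, falls beyond the plate's 99.7% confidence bounds, in either direction; inactive means both scores lie inside the 99.7% bounds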;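 further: scored against the spread of the other compound wells on the same plate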
D1 mod: allosterically modulates the human D1 dopamine receptor; P21728; HEK293 D1, CRE-luciferase, dopamine EC30 potentiation; actives deviate in either direction; B-score at 10 µM; 58,000 tested, 5.9% active; AID 641;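 active means luminescence count or its row- and column-corrected plate score outside the 99.7% band of the plate's sample wells, on either side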
Target sequence (P21728 whole entry, looked up): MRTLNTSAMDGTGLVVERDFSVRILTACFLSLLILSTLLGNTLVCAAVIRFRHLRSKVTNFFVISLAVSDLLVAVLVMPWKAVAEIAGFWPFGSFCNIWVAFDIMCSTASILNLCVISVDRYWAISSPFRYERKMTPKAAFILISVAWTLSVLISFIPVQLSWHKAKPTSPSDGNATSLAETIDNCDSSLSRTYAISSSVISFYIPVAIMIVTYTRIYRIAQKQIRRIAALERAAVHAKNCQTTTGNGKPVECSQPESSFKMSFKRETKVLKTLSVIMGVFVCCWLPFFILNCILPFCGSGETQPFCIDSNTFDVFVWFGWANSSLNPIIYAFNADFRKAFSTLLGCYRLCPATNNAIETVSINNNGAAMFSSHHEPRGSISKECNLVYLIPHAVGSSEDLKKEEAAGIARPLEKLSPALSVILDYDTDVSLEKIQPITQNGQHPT
BAP1 inh conf: BAP1 (human) enzyme inhibition, confirmed | purified BAP1, Ub-ethyl ester hydrolysis, HPLC; stronger effect = lower value | % of control activity, % at 20 µM | AID 753 | 310 tested, 8% active | shares compounds with BAP1 inh;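 active means percent of control activity at or below 60%; inconclusive means HPLC trace unusable from injection failure or solvent front hiding peaks; inactive means the rest, plus ubiquitin peak ratio over a set limit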
Active calls of the source: *; i = inactive; ? = inconclusive; / = no result given; + = active, no number.

SMILES	M1 antagonist	BAP1 inh	HEK293 NFkB inh	M1 ag	DAT uptake mod	D1 mod	BAP1 inh conf
O=C(CCS(=O)(=O)c1ccccc1)Nc1nc2c(s1)COc1ccccc1-2	0.042	+	9	-0.27	-0.0042	/	106
COc1ccc(Cl)cc1C(=O)N1CCC(Cc2ccccc2)CC1	/	i	/	/	/	/	/
Cn1cc(/C=N/n2cnc3scc(-c4ccccc4)c3c2=O)c2ccccc21	-0.74	+	39	0.64	0.62	-0.06	91
CCOC(=O)N1CCN(S(=O)(=O)c2ccc(C(=O)Nc3sc4c(c3C#N)CCC4)cc2)CC1	0.054	+	0	-0.51	/	0.5	97
COc1ccc(N(CC(=O)Nc2ccc(F)c(Cl)c2)S(=O)(=O)c2c(C)noc2C)cc1	-0.0082	+	1	1.5	0.35	-0.48	153
c1ccc(CCn2c(SCCN3CCOCC3)nc3ccccc32)cc1	/	i	/	/	/	/	/
CC(C)Cn1c2c(c(O)c(C(=O)Nc3nccs3)c1=O)CCCC2	0.24	+	1	-0.12	/	1.3	115
CCOC(=O)N1CCN(c2ncnc3c2cnn3-c2ccc(OC)cc2)CC1	0.41	i	/	-0.3	/	/	99
CCOC(=O)C1CCN(S(=O)(=O)c2ccc3c4c(cccc24)C(=O)N3)CC1	0.27	+	9	-0.076	1	1.3	120
COc1ccc(OC)c(NC(=O)c2cc(-c3ccc(C)cc3O)n[nH]2)c1	/	+	7	/	0.36	-0.0038	137
CCOC(=O)C1=C(C)NC2=C(C(=O)CC(C)(C)C2)C1c1ccc(OC)c(OC)c1OC (stereo not given)	/	i	/	/	/	/	/
CC1CCN(S(=O)(=O)c2ccc(NC(=O)Cn3nnc(-c4ccccc4F)n3)cc2)CC1	/	+	7	/	-1.2	0.28	135
Cc1ccc(-c2cc(C(F)(F)F)n3ncc(C(=O)NCc4ccco4)c3n2)cc1	0.53	+	9	-0.96	-0.39	0.29	?
CCOc1ccc(-c2nc(-c3ccccc3C)no2)cc1	0.86	+	-42	-0.031	0.57	0.64	102
CCOC(=O)c1c(NC(=O)CSc2nc(C)cc(C)c2C#N)sc(C(C)=O)c1C	-0.032	+	-7	-0.031	/	1.6	80
CCn1c(SCC(=O)N2CCN(c3ccc(F)cc3)CC2)nc2ccccc2c1=O	0.21	i	12	1.6	-0.84	-1.4	/
COc1nc2c(C)cccc2cc1-c1noc(-c2ccco2)n1	/	+	8	/	-0.21	-0.43	157
CCOc1ccc(NC(=O)N(CCN2CCOCC2)Cc2ccc3c(c2)CCCN3CC)cc1	0.58	i	15	0.22	2.1	1.4	/
O=C(NC12CC3CC(CC(C3)C1)C2)c1cc2nc(-c3ccco3)cc(C(F)(F)F)n2n1	-0.79	+	15	-0.29	-0.0029	0.74	79
CCN1CCN(C(=O)CSCc2nc(-c3ccc(OC)c(OC)c3)oc2C)CC1	-0.26	i	12	-0.32	/	0.056	/
CN(C)c1ccc(NS(=O)(=O)c2ccc([N+](=O)[O-])cc2)cc1	/	i	/	/	/	/	/
Cc1nc2n(n1)C(c1ccccc1)C1=C(CC(c3ccco3)CC1=O)N2 (stereo not given)	0.49	+	6	-0.041	-1.2	-0.31	116
CC(CN(C)Cc1ccccc1)OC(=O)c1cccs1 (stereo not given)	-0.76	i	15	-0.013	0.21	-0.3	/
CCC(=O)n1nc(-c2ccccc2)nc1NCc1ccccc1	-0.046	i	-9	0.4	-0.24	0.58	/
COC(=O)c1ccc(NC(=O)c2cccc(C(=O)OC(C)C)n2)cc1	/	i	/	/	/	/	/
SMILES	M1 antagonist	BAP1 inh	HEK293 NFkB inh	M1 ag	DAT uptake mod	D1 mod	BAP1 inh conf
O=C(N1CCOCC1)N1c2ccccc2Sc2ccccc21	/	/	/	/	0.033	/	/
Clc1ccc(OCc2nn3c(-c4ccco4)nnc3s2)c(Cl)c1	0.35	+	10	-0.2	-0.83	0.44	106
COc1cccc(Cn2c(C3CC3)nc3ccc(NC(=O)c4ccco4)cc3c2=O)c1	0.15	+	10	-0.34	/	0.12	103
Cc1nc2ccccc2n1-c1ccccc1	-1.1	i	10	0.38	-2	0.11	/
CSC1=C(C#N)C2(CCCC2)C(C#N)=C(N)N1	-0.69	+	11	-1.7	-0.36	0.23	77
COc1cc(C2CC(C(F)(F)F)n3ncc(C(=O)NC(C)(C)C)c3N2)cc(OC)c1OC (stereo not given)	/	i	/	/	/	/	/
O=C(Nc1c[nH]c(=O)[nH]c1=O)c1ccc2c(c1)C(=O)N(C1CCCCC1)C2=O	/	i	/	/	/	/	/
NS(=O)(=O)c1ccc(CNC(=O)NC23CC4CC(CC(C4)C2)C3)cc1	-0.042	+	9	-0.49	-2	0.43	128
CCOC(=O)c1c(NC(=O)CSc2nnc(CNc3ccc(F)cc3)o2)sc(C(C)=O)c1C	1.5	+	-9	0.19	0.42	0.61	68
O=C(NCc1ccco1)c1cc2nc(-c3ccc4c(c3)OCO4)cc(C(F)(F)F)n2n1	0.16	+	15	0.01	0.11	-0.79	56*
CCOC(=O)Cc1csc(-n2sc3ccccc3c2=O)n1	-0.42	+	16	-0.47	-0.95	-2	42*
CCOC(=O)c1oc2ccccc2c1NC(=O)COc1ccc(F)cc1	-0.28	+	13	-0.3	/	/	154
CCCCC1(O)CCCC1O (stereo not given)	/	i	/	/	/	/	/
Cc1ccc(NC(=O)c2cnc3scc(C)n3c2=O)c(C)c1	0.64	+	2	0.11	/	0.038	i
CNC(=O)/C(C#N)=c1\s/c(=C/C(=O)OC)c(=O)n1-c1ccccc1	/	/	/	/	0.18	/	/
c1ccc(CNc2nnnn2-c2ccccc2)cc1	/	/	/	/	-0.0098	/	/
CCOC(=O)c1[nH]c2c(c1C)C(=O)CC(c1ccc(OC)c(OC)c1)C2 (stereo not given)	-0.34	i	20	0.92	-0.58	-0.59	/
Cc1ccc(C(=O)/C=C/c2ccccc2)o1	/	/	/	/	-0.54	/	/
O=C(C1CCN(c2nnc(-n3cccc3)s2)CC1)N1CCN(c2cccc(C(F)(F)F)c2)CC1	1.6	+	17	-0.027	-0.94	-1.2	101
O=c1[nH]c(=O)n(C2CCCO2)cc1F (stereo not given)	/	/	/	/	-0.52	/	/
NC(=O)c1ccccc1N/C=C/C(=O)c1ccco1	-0.0085	+	-8	1.1	0.069	-0.33	89
O=C(NCC1CCCO1)c1c(O)c2ccccc2[nH]c1=O (stereo not given)	-0.067	+	-14	-0.028	-0.4	1.9	106

Assay outcomes: PubChem BioAssay, several laboratories
